Laboratory results from ChEMBL document CHEMBL4414612, “Synthesis and Pharmacological Evaluation of 1-Phenyl-3-Thiophenylurea Derivatives as Cannabinoid Type-1 Receptor Allosteric Modulators” (J Med Chem, 2019).

Columns and labels:
Cannabinoid receptor 1 [1] = molecular target: T1, Cannabinoid receptor 1 (Homo sapiens, UniProt P21554); assay: Allosteric modulator activity at human CB1 receptor expressed in CHO-RD-HGA16 cells co-expressing Galpha16 assessed as suppression of 100 nM CP55,940-induced calcium mobilization pre-incubated for 15 mins by Calcium 5 dye based FLIPR assay; format: functional, cell-based
T1 sequence (P21554 whole entry): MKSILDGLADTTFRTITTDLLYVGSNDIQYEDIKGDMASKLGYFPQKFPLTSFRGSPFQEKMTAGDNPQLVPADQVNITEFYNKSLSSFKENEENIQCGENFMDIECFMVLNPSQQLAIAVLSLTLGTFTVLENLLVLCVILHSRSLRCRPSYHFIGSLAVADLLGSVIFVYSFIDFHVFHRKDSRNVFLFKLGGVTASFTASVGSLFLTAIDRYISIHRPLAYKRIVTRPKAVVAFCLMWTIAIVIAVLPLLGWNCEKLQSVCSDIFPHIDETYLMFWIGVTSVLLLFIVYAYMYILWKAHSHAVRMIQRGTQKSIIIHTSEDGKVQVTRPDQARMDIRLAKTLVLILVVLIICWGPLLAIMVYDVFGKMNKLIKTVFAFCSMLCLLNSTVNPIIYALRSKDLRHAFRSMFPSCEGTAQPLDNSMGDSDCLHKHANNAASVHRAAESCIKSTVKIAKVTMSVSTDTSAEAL

Cannabinoid receptor 1 [2] = molecular target: T1, Cannabinoid receptor 1; assay: Inverse agonist activity at human CB1 receptor expressed in HEK293 cell membranes assessed as suppression of [35S]GTPgammaS binding at 10 uM incubated for 60 mins by scintillation counting method; conditions: hek293, 1 h
Outline: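 Inverse agonism on human CB1-HEK293 membranes: compounds were incubated 60 min with 0.1 nM [35S]GTPγS and 30 µM GDP, with no CP55,940 present. Buffer was Tris/MgCl2/EGTA pH 7.4 with 0.5% BSA, at 30 °C. Binding was read by filtration and scintillation counting and normalized to basal (vehicle = 0%).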

Cannabinoid receptor 2 [3] = molecular target: T2, Cannabinoid receptor 2 (Homo sapiens, UniProt P34972); assay: Antagonist activity at human CB2 receptor expressed in CHO cells co-expressing Galpha16 assessed as inhibition of EC80 CP55,940-induced calcium mobilization at 10 uM preincubated for 15 mins followed by […] addition measured at 1 sec interval for 90 secs by calcium-5 dye based FLIPR assay relative to CP55,940; format: functional, cell-based
T2 sequence (P34972 whole entry): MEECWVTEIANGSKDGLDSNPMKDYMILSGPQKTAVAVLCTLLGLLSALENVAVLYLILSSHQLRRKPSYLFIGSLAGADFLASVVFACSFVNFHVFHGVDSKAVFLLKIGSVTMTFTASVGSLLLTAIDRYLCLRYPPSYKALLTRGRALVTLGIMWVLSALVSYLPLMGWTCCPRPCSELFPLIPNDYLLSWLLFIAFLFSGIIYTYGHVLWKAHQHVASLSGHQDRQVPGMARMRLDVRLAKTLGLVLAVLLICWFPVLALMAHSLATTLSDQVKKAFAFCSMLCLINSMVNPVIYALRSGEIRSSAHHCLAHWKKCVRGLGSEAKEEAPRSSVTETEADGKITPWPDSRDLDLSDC
Outline: (§1)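 CB2 antagonist mode in stable human CB2-CHO-RD-HGA16 cells. Cells were dye-loaded, then pretreated with compound for 15 min at 37 °C. CP55,940 was added at its EC80 at the 10 s point, and calcium fluorescence was recorded every 1 s over 90 s.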

Cannabinoid receptor 2 [4] = molecular target: T2, Cannabinoid receptor 2; assay: Antagonist activity at human CB2 receptor expressed in CHO cells co-expressing Galpha16 assessed as inhibition of EC80 CP55,940-induced calcium mobilization preincubated for 15 mins followed by […] addition measured at 1 sec interval for 90 secs by calcium-5 dye based FLIPR assay; format: functional, cell-based; outline: as §1
Cannabinoid receptor 1 [5] = molecular target: T1, Cannabinoid receptor 1; assay: Allosteric modulator activity at human CB1 receptor expressed in HEK293 cell membranes assessed as suppression of 100 nM CP55,940-induced [35S]GTPgammaS binding incubated for 60 mins by scintillation counting method; format: functional
Cannabinoid receptor 2 [6] = molecular target: T2, Cannabinoid receptor 2; assay: Agonist activity at human CB2 receptor expressed in CHO cells co-expressing Galpha16 assessed as increase in calcium mobilization at 10 uM measured at 1 sec interval for 90 secs by calcium-5 dye based FLIPR assay relative to CP55,940; format: functional, cell-based
Cannabinoid receptor 1 [7] = molecular target: T3, Cannabinoid receptor 1 (Mus musculus, UniProt P47746); assay: Allosteric modulator activity at CB1 receptor in mouse cerebellar membranes assessed as suppression of 100 nM CP55,940-induced [35S]GTPgammaS binding incubated for 60 mins by scintillation counting method; format: functional, cell membranes, Cerebellum, Membrane
T3 sequence (P47746 whole entry): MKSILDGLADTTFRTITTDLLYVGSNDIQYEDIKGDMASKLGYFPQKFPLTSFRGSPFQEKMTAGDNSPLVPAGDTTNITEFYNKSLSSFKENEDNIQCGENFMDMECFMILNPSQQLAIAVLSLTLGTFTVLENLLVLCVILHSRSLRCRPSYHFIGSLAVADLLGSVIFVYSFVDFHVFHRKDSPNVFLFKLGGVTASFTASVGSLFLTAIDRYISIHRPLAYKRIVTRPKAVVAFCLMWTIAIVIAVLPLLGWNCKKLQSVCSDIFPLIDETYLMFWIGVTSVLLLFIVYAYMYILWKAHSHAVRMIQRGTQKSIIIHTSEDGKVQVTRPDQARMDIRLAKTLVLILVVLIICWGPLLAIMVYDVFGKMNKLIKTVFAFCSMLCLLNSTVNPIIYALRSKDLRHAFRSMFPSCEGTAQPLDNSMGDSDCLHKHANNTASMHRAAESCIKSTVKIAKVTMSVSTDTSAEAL

Cannabinoid receptor 1 [8] = molecular target: T1, Cannabinoid receptor 1; assay: Agonist activity at human CB1 receptor expressed in CHO-RD-HGA16 cells co-expressing Galpha16 assessed as suppression stimulation of calcium mobilization incubated for 45 mins by Calcium 5 dye based FLIPR assay relative to CP55,940; format: functional, cell-based
Outline: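 CHO-RD-HGA16 cells stably expressing human CB1 (with Galpha16), plated overnight and loaded with Calcium 5 dye for 45 min at 37 °C. […] Compound was added by the FLIPR Tetra at the 10 s point as a single concentration, and fluorescence (485/525 nm) was read every 1 s for 90 s. RFU were expressed as % of CP55,940 Emax.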

Cannabinoid receptor 1 [9] = molecular target: T1, Cannabinoid receptor 1; assay: Displacement of [3H]CP55,940 from human CB1 receptor
Cannabinoid receptor 1 [10] = molecular target: T3, Cannabinoid receptor 1; assay: Allosteric modulator activity at CB1 receptor in mouse cerebellar membranes assessed as suppression of 1 uM CP55,940-induced [35S]GTPgammaS binding incubated for 60 mins by scintillation counting method; format: functional, cell membranes, Cerebellum, Membrane
[11] = Half life in rat liver microsomes; format: ADME, Microsome
Outline: (§2)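 Rat liver microsomes (0.5 mg/mL protein) in 100 mM potassium phosphate pH 7.4 at 37 °C with 1 mM NADPH. Samples were taken at 0, 5, 15, 30 and 45 min, quenched with cold acetonitrile containing internal standards, and analysed by LC/MS/MS. Half-life and clearance were calculated; two independent experiments in duplicate.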

[12] = Apparent permeability from basolateral to apical side in MDCK-MDR1 cells incubated up to 90 mins by LC-MS/MS analysis; format: ADME, cell-based, Canis lupus familiaris; conditions: dog
Outline: (§3)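 MDCK-MDR1 cells were grown 3 days on Transwell supports and preincubated 30 min at 37 °C in HBSS with 10 mM HEPES and 0.25% BSA, pH 7.4, with TEER checked. Test article (10 µM) was added to the apical (A-to-B) or basolateral (B-to-A) donor side at 37 °C with light agitation. Receiver samples were taken at 30, 60 and 90 min for LC-MS/MS. Papp = (dQ/dt)/(A·Ci·60).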

[13] = Kinetic solubility in phosphate buffer at 400 uM incubated for 2 hrs by LC-MS/MS analysis; format: physicochemical; conditions: read-out: Kinetic_solubility
Outline: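 A 20 mM DMSO stock was diluted into phosphate buffer to a targeted 400 µM and vortexed 2 h at room temperature. Three independent experiments in duplicate.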

[14] = Half life in rat liver microsomes in presence of NADPH by LC-MS/MS analysis; format: ADME, Microsome; conditions: liver microsomes; outline: as §2
[15] = Apparent permeability from apical to basolateral side in MDCK-MDR1 cells incubated up to 90 mins by LC-MS/MS analysis; format: ADME, cell-based, Canis lupus familiaris; conditions: dog; outline: as §3
[16] = Clearance in rat liver microsomes in presence of NADPH incubated up to 45 mins by LC-MS/MS analysis; format: ADME, Microsome; conditions: liver microsomes, read-out: CLH; outline: as §2
Cannabinoid receptor 1 [17] = molecular target: T3, Cannabinoid receptor 1; assay: Allosteric antagonist activity at mouse CB1 receptor by GTPgammaS assay; format: functional
Outline: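 Cerebellar membranes from male ICR mice (6-8 weeks), preincubated 10 min with adenosine deaminase (3 units/ml) in Tris/MgCl2/EGTA buffer, pH 7.4. Membranes (10 µg) pre-equilibrated 30 min with modulator, CP55,940 (100 nM; some also at 1 µM), 30 µM GDP and 0.5% BSA, then 0.1 nM [35S]GTPγS for 60 min at 30 °C.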

Emax (Cannabinoid receptor 2 [6]) [%]	Compound	inhibition (INH) (Cannabinoid receptor 1 [2])	inhibition (Cannabinoid receptor 2 [3]) [%]	IC50 (Cannabinoid receptor 2 [4]) [µM]	further results
< 10	O=C(Nc1ccc(Cl)cc1)Nc1ccc(-c2cccnc2)s1	Active	< 50	> 10	–
< 10	O=C(Nc1ccc(Cl)cc1)Nc1ccc(-c2ccc(F)cc2)s1	Active	< 50	> 10	–
< 10	CS(=O)(=O)c1cccc(-c2ccc(NC(=O)Nc3ccc(Cl)cc3)s2)c1	Active	< 50	> 10	–
< 10	COc1ccccc1-c1ccc(NC(=O)Nc2ccc(Cl)cc2)s1	Active	< 50	> 10	–
< 10	Cc1cccc(-c2ccc(NC(=O)Nc3ccc(Cl)cc3)s2)c1	Active	< 50	> 10	–
< 10	CC(=O)c1cccc(-c2ccc(NC(=O)Nc3ccc(Cl)cc3)s2)c1	Active	< 50	> 10	–
< 10	O=C(Nc1ccc(Cl)cc1)Nc1ccc(-c2ccc(Cl)c(Cl)c2)s1	Active	< 50	> 10	–
< 10	O=C(Nc1ccc(Cl)cc1)Nc1ccc(-c2cccc(Cl)c2)s1	Active	< 50	> 10	–
< 10	O=C(Nc1ccc(Cl)cc1)Nc1ccc(-c2ccc(Cl)cc2)s1	Active	< 50	> 10	–
< 10	O=C(Nc1ccc(Cl)cc1)Nc1ccc(-c2cccc(F)c2)s1	Active	< 50	> 10	–

The remaining lines, values behind:

Compound	Emax (Cannabinoid receptor 2 [6]) [%]	inhibition (INH) (Cannabinoid receptor 1 [2])	inhibition (Cannabinoid receptor 2 [3]) [%]	IC50 (Cannabinoid receptor 2 [4]) [µM]	further results
O=C(Nc1ccc(Cl)cc1)Nc1cc(-c2ccccc2)ccn1	< 10	Active	< 50	> 10	IC50 (Cannabinoid receptor 1 [1]): 0.156 µM; IC50 (Cannabinoid receptor 1 [5]): > 10 µM; IC50 (Cannabinoid receptor 1 [7]): > 10 µM
COc1ccc(-c2cccc(N3CCCC3)n2)cc1NC(=O)Nc1ccc(Cl)cc1	< 10	Active	< 50	> 10	–
O=C(Nc1ccc(Cl)cc1)Nc1ccc(-c2ccc(F)cc2F)s1	< 10	Active	< 50	> 10	–
O=C(Nc1ccc(Cl)cc1)N[C@@H]1CCCN(c2ccccc2)C1	< 10	Active	< 50	> 10	IC50 (Cannabinoid receptor 1 [1]): 3.88 µM; IC50 (Cannabinoid receptor 1 [5]): > 10 µM
O=C(Nc1ccc(Cl)cc1)N[C@H]1C[C@H]1c1ccccc1 (relative stereo)	< 10	Active	< 50	> 10	Emax (Cannabinoid receptor 1 [8]): < 30%
O=C(Nc1ccc(Cl)cc1)Nc1csc(-c2ccccc2)c1	< 10	Active	< 50	> 10	–
O=C(Nc1ccc(Cl)cc1)Nc1cccc(-c2ccccc2)n1	< 10	Active	< 50	> 10	IC50 (Cannabinoid receptor 1 [1]): 3.53 µM; IC50 (Cannabinoid receptor 1 [5]): > 10 µM
O=C(Nc1ccc(Cl)cc1)Nc1cncc(-c2ccccc2)c1	< 10	Active	< 50	> 10	IC50 (Cannabinoid receptor 1 [1]): 0.292 µM; IC50 (Cannabinoid receptor 1 [5]): > 10 µM
COc1ccc(-c2ccc(NC(=O)Nc3ccc(Cl)cc3)s2)cc1	< 10	Active	< 50	> 10	–
O=C(Nc1ccc(Cl)cc1)Nc1cccc(-c2ccc[nH]2)c1	–	–	–	–	Kd (Cannabinoid receptor 1 [9]): 0.0014 µM
O=C(Nc1ccc(Cl)cc1)Nc1cc(-c2ccccc2)cs1	< 10	Active	< 50	> 10	IC50 (Cannabinoid receptor 1 [7]): 0.776 µM
O=C(Nc1ccc(Cl)cc1)N[C@H]1C[C@@H]1c1ccccc1 (relative stereo)	< 10	Active	< 50	> 10	Emax (Cannabinoid receptor 1 [8]): < 30%
O=C(Nc1ccc(Cl)cc1)Nc1ccc(-c2cc(Cl)cc(Cl)c2)s1	< 10	Active	< 50	> 10	–
O=C(Nc1ccc(Cl)cc1)Nc1ccc(-c2ccccc2Cl)s1	< 10	Active	< 50	> 10	–
CN(C)c1cccc(-c2ccc(NC(=O)Nc3ccc(Cl)cc3)s2)c1	< 10	Active	< 50	> 10	IC50 (Cannabinoid receptor 1 [10]): 2.57 µM
COc1cccc(-c2ccc(NC(=O)Nc3ccc(Cl)cc3)s2)c1	< 10	Active	< 50	> 10	–
O=C(Nc1ccc(Cl)cc1)Nc1cccc(-c2cccc(N3CCCC3)n2)c1	–	Active	< 50	> 10	t1/2 ([11]; microsomes): 13 min; Papp [12]: 2.2 ×10⁻⁶ cm/s; solubility kinetic at 2 h, 400 µM [13]: < 0.5 µM; pIC50 (Cannabinoid receptor 1 [10]): 6.91; half-life [14]: 13.4 min; Papp [15]: 2.6 ×10⁻⁶ cm/s; Emax (Cannabinoid receptor 1 [8]): < 30%; microsomal CLint at […] [16]: 114 µL/min/mg; IC50 (Cannabinoid receptor 1 [7]): 0.288 µM; IC50 (Cannabinoid receptor 1 [17]): 0.115 µM
COC(=O)c1cccc(-c2ccc(NC(=O)Nc3ccc(Cl)cc3)s2)c1	< 10	Active	< 50	> 10	IC50 (Cannabinoid receptor 1 [5]): 2.35 µM
O=C(Nc1ccc(Cl)cc1)Nc1cccc(-c2ccc(F)cc2)c1	–	–	–	–	half-life ([11]; liver microsomes): > 300 min
O=C(Nc1ccc(Cl)cc1)Nc1ncc(-c2ccccc2)s1	< 10	Active	< 50	> 10	–
O=C(Nc1ccc(Cl)cc1)Nc1ccnc(-c2ccccc2)c1	< 10	Active	< 50	> 10	IC50 (Cannabinoid receptor 1 [1]): 0.233 µM; IC50 (Cannabinoid receptor 1 [5]): 2.77 µM
O=C(Nc1ccc(Cl)cc1)Nc1ccc(-c2ccncc2)s1	< 10	Active	< 50	> 10	IC50 (Cannabinoid receptor 1 [5]): 0.263 µM
